In brackets after ≈: the same amount, converted by molar mass.
Experiments:
Serratia marcescens = experiment: Antibacterial activity against Serratia marcescens SANK 72790; type: functional
In short: (§1)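 MIC by agar dilution on Nutrient Agar, following the NCCLS standard dilution method for aerobically growing bacteria.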

Klebsiella pneumoniae = experiment: Antibacterial activity against Klebsiella pneumoniae SANK 72490; type: functional; in short: as §1
Pseudomonas aeruginosa [1] = experiment: Antibacterial activity against Pseudomonas aeruginosa SANK 73090; type: functional; in short: as §1
Proteus vulgaris = experiment: Antibacterial activity against Proteus vulgaris SANK 72890; type: functional; in short: as §1
Enterobacter cloacae [2] = experiment: Antibacterial activity against Enterobacter cloacae SANK 72690; type: functional; in short: as §1
Salmonella enteritidis = experiment: Antibacterial activity against Salmonella enteritidis SANK 72390; type: functional, Salmonella enterica subsp. enterica serovar Enteritidis; conditions: Salmonella enterica; in short: as §1
Morganella morganii = experiment: Antibacterial activity against Morganella morganii SANK 72990; type: functional; in short: as §1
Enterobacter cloacae [3] = experiment: Antibacterial activity against Enterobacter cloacae 846; type: functional; in short: as §1
Pseudomonas aeruginosa [4] = experiment: Antibacterial activity against Pseudomonas aeruginosa SANK 3719; type: functional; in short: as §1
Escherichia coli [5] = experiment: Antibacterial activity against Escherichia coli SANK 70569 (NIHJ JC-2); type: functional; in short: as §1
Escherichia coli [6] = experiment: Antibacterial activity against Escherichia coli SANK 72290; type: functional; in short: as §1
Pseudomonas aeruginosa [7] = experiment: Antibacterial activity against Pseudomonas aeruginosa SANK 73190; type: functional; in short: as §1
Staphylococcus aureus [8] = experiment: Antibacterial activity against Staphylococcus aureus SANK 71790; type: functional; in short: as §1
Enterococcus faecalis = experiment: Antibacterial activity against Enterococcus faecalis SANK 71990; type: functional; in short: as §1
Staphylococcus aureus [9] = experiment: Antibacterial activity against Staphylococcus aureus SANK 70668; type: functional; in short: as §1
Staphylococcus aureus [10] = experiment: Antibacterial activity against Staphylococcus aureus SANK 71890 (MRSA); type: functional; in short: as §1

Row | SMILES | MIC (Serratia marcescens) [µg/mL] | MIC (Klebsiella pneumoniae) [µg/mL] | MIC (Pseudomonas aeruginosa [1]) [µg/mL] | MIC (Proteus vulgaris) [µg/mL] | MIC (Enterobacter cloacae [2]) [µg/mL] | MIC (Salmonella enteritidis) [µg/mL] | MIC (Morganella morganii) [µg/mL] | MIC (Enterobacter cloacae [3]) [µg/mL] | MIC (Pseudomonas aeruginosa [4]) [µg/mL] | MIC (Escherichia coli [5]) [µg/mL] | MIC (Escherichia coli [6]) [µg/mL] | MIC (Pseudomonas aeruginosa [7]) [µg/mL] | MIC (Staphylococcus aureus [8]) [µg/mL] | MIC (Enterococcus faecalis) [µg/mL] | MIC (Staphylococcus aureus [9]) [µg/mL] | MIC (Staphylococcus aureus [10]) [µg/mL]
1 | CCCCCC[C@H]1OC(=O)CNC(=O)[C@@H]([C@@H](C)O)NC(=O)[C@H](CO)NC(=O)[C@H]([C@H](C)CC)NC(=O)[C@H](CC(C)C)N(C)C(=O)[C@@H]1C | > 100 | > 100 | > 100 | > 100 | > 100 | > 100 | > 100 | 100 (≈ 152 µM) | > 100 | > 100 | > 100 | > 100 | – | – | – | –
2 | CCCCCC[C@H]1OC(=O)CNC(=O)[C@@H]([C@H](C)O)NC(=O)[C@H](CO)NC(=O)[C@H]([C@@H](C)CC)NC(=O)[C@H](CC(C)C)N(C)C(=O)[C@@H]1C | > 100 | 25 (≈ 38.1 µM) | > 100 | > 100 | 50 (≈ 76.2 µM) | 50 (≈ 76.2 µM) | > 100 | 6.25 (≈ 9.53 µM) | > 100 | 12.5 (≈ 19.1 µM) | 12.5 (≈ 19.1 µM) | > 100 | – | – | – | –
3 | CCCCCC[C@H]1OC(=O)CNC(=O)[C@H](CC)NC(=O)[C@H](CO)NC(=O)[C@H]([C@H](C)CC)NC(=O)[C@H](CC(C)C)N(C)C(=O)[C@@H]1C | > 100 | 50 (≈ 78.1 µM) | > 100 | > 100 | > 100 | 100 (≈ 156 µM) | > 100 | 12.5 (≈ 19.5 µM) | > 100 | 25 (≈ 39.1 µM) | 25 (≈ 39.1 µM) | > 100 | – | – | – | –
4 | CCCCCC[C@H]1OC(=O)CNC(=O)[C@H]([C@H](C)O)NC(=O)[C@H](CO)NC(=O)[C@H]([C@H](C)CC)NC(=O)[C@H](CC(C)C)NC(=O)[C@@H]1C | > 100 | > 100 | > 100 | > 100 | > 100 | > 100 | > 100 | 100 (≈ 156 µM) | > 100 | > 100 | > 100 | > 100 | – | – | – | –

Continued, values first:

Row | MIC (Serratia marcescens) [µg/mL] | MIC (Klebsiella pneumoniae) [µg/mL] | MIC (Pseudomonas aeruginosa [1]) [µg/mL] | MIC (Proteus vulgaris) [µg/mL] | MIC (Enterobacter cloacae [2]) [µg/mL] | MIC (Salmonella enteritidis) [µg/mL] | MIC (Morganella morganii) [µg/mL] | MIC (Enterobacter cloacae [3]) [µg/mL] | MIC (Pseudomonas aeruginosa [4]) [µg/mL] | MIC (Escherichia coli [5]) [µg/mL] | MIC (Escherichia coli [6]) [µg/mL] | MIC (Pseudomonas aeruginosa [7]) [µg/mL] | MIC (Staphylococcus aureus [8]) [µg/mL] | MIC (Enterococcus faecalis) [µg/mL] | MIC (Staphylococcus aureus [9]) [µg/mL] | MIC (Staphylococcus aureus [10]) [µg/mL] | SMILES
5 | > 100 | 50 (≈ 74.6 µM) | > 100 | > 100 | 100 (≈ 149 µM) | 50 (≈ 74.6 µM) | > 100 | 12.5 (≈ 18.7 µM) | > 100 | 25 (≈ 37.3 µM) | 25 (≈ 37.3 µM) | > 100 | – | – | – | – | CCCCCC[C@H]1OC(=O)CNC(=O)[C@@H]([C@H](C)OC)NC(=O)[C@H](CO)NC(=O)[C@H]([C@H](C)CC)NC(=O)[C@H](CC(C)C)N(C)C(=O)[C@@H]1C
6 | > 100 | > 100 | > 100 | > 100 | > 100 | > 100 | > 100 | > 100 | > 100 | > 100 | > 100 | > 100 | – | – | – | – | CCCCCC[C@H]1OC(=O)CNC(=O)[C@@H]([C@@H](C)O)NC(=O)[C@H](CO)NC(=O)[C@H]([C@@H](C)CC)NC(=O)[C@H](CC(C)C)N(C)C(=O)[C@@H]1C
7 | 12.5 (≈ 18.3 µM) | 3.13 (≈ 4.58 µM) | > 100 | > 100 | 12.5 (≈ 18.3 µM) | 6.25 (≈ 9.14 µM) | > 100 | 1.56 (≈ 2.28 µM) | > 100 | 3.13 (≈ 4.58 µM) | 3.13 (≈ 4.58 µM) | > 100 | 50 (≈ 73.1 µM) | 100 (≈ 146 µM) | 50 (≈ 73.1 µM) | 50 (≈ 73.1 µM) | CCCCCCCC[C@H]1OC(=O)CNC(=O)[C@H]([C@H](C)O)NC(=O)[C@H](CO)NC(=O)[C@H]([C@H](C)CC)NC(=O)[C@H](CC(C)C)N(C)C(=O)[C@@H]1C
8 | 100 (≈ 152 µM) | 25 (≈ 38.1 µM) | > 100 | > 100 | 50 (≈ 76.2 µM) | 25 (≈ 38.1 µM) | > 100 | 6.25 (≈ 9.53 µM) | > 100 | 12.5 (≈ 19.1 µM) | 12.5 (≈ 19.1 µM) | > 100 | > 100 | > 100 | > 100 | > 100 | CCCCCC[C@H]1OC(=O)CNC(=O)[C@H]([C@H](C)O)NC(=O)[C@H](CO)NC(=O)[C@H]([C@H](C)CC)NC(=O)[C@H](CC(C)C)N(C)C(=O)[C@@H]1C
9 | 3.13 (≈ 4.4 µM) | 1.56 (≈ 2.19 µM) | > 100 | > 100 | 3.13 (≈ 4.4 µM) | 3.13 (≈ 4.4 µM) | > 100 | 1.56 (≈ 2.19 µM) | > 100 | 1.56 (≈ 2.19 µM) | 1.56 (≈ 2.19 µM) | > 100 | 6.25 (≈ 8.78 µM) | 12.5 (≈ 17.6 µM) | 6.25 (≈ 8.78 µM) | 12.5 (≈ 17.6 µM) | CCCCCCCCCC[C@H]1OC(=O)CNC(=O)[C@H]([C@H](C)O)NC(=O)[C@H](CO)NC(=O)[C@H]([C@H](C)CC)NC(=O)[C@H](CC(C)C)N(C)C(=O)[C@@H]1C

Reference: ChEMBL document CHEMBL1145725, “Synthesis and antimicrobial activity of novel globomycin analogues” (2003)
